Results on 36 compounds are retold here after ChEMBL document CHEMBL1149092, “Studies on pyrrolopyrimidines as selective inhibitors of multidrug-resistance-associated protein in multidrug resistance” (J Med Chem, 2004).

The structures appear in SMILES notation. pIC50: −log10 of the molar value.

Data set [1] addresses ATP-dependent translocase ABCB1 (Mus musculus, UniProt P06795). Put plainly: Inhibitory activity against mouse transporter Pgp (P-glycoprotein) expressed in EMT6/AR1.0 cell line. In outline:
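Accumulation protocol run as for MRP1, but in the Pgp-expressing murine mammary carcinoma EMT6/AR1.0 subline. IC50 is the mean of at least three experiments.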

The target in data set [2] is Multidrug resistance-associated protein 1 (Homo sapiens, UniProt P33527). Put plainly: Inhibitory activity against human transporter MRP1 (Multidrug resistance associated protein 1) expressed in COR.L23/R cell line. An outline of the steps:
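Tritiated daunomycin (0.3 μCi/mL) accumulation in COR.L23/R cells (MRP-expressing human NSCLC MDR subline), seeded 48 h before the assay. Cells were washed and cell-associated radioactivity measured. 100% accumulation was set with 100 μM verapamil.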

The nature of data set [3]: (§1) Maximal plasma concentration in BALB/C mice after 20 mg/kg intravenous dose. Further details: dose 20 mg/kg, route intravenous. It counts as ADME, organism-based. The conditions noted are these: BALB/C, mouse, plasma. In outline: (§2)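 Female Balb/c mice, three to four per time point, were dosed iv, ip or po at 20–50 mg/kg. Blood was taken by cardiac puncture under anesthesia from 0.03 to 24 h. Plasma was methanol-extracted and analysed by HPLC. AUC (linear/log trapezoidal) and t1/2 were derived by noncompartmental analysis.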

Data set [4] is described as follows: (§3) Area under curve when injected intravenously in BALB/C mice at a dose of 20 mg/kg. The arrangement: dose 20 mg/kg, route intravenous. The format is ADME, organism-based. Conditions: BALB/C, mouse, in vivo, iv. An outline of the steps: as §2
Data set [5] in a line: (§4) Half life in BALB/C mice at the dose of 20 mg/kg by i.v. administration. The format is ADME, organism-based. The conditions noted are these: mouse, in vivo, iv. The arrangement: dose 20 mg/kg, route intravenous. In outline:
as §2

Another data set has as its target Cytochrome P450 3A4 (Homo sapiens, UniProt P08684). As to the kind of experiment: Inhibitory concentration to inhibit MRP1 in CYP 3A4 assay.
Data set [6] in a line: Area under curve when injected intraperitoneally in BALB/C mice at a dose of 20 mg/kg. The format is ADME, organism-based. The arrangement: dose 20 mg/kg, route intraperitoneal. Conditions: mouse, in vivo, ip. In outline: as §2
Data set [7] is described as follows: Bioavailability in mouse (BALB/C) (dose 50 mg/kg p.o.). The conditions noted are these: in vivo, po.
Data set [8] is described as follows: Area under curve when injected perorally in BALB/C mice at a dose of 50 mg/kg. The arrangement: dose 50 mg/kg, route oral. Conditions: mouse, in vivo, po. The format is ADME, organism-based. An outline of the steps:
as §2

Data set [9] is described as follows: Half life in BALB/C mice at the dose of 20 mg/kg by i.p. administration. Further details: dose 20 mg/kg, route intraperitoneal. It counts as ADME, organism-based. The conditions noted are these: mouse, in vivo, ip. An outline of the steps:
as §2

Data set [10] in a line: Maximal plasma concentration in BALB/C mice after 20 mg/kg intraperitoneal dose. It counts as ADME, organism-based. Further details: dose 20 mg/kg, route intraperitoneal. Conditions: mouse, ip. An outline of the steps:
as §2

The nature of data set [11]: Maximal plasma concentration in BALB/C mice after 50 mg/kg oral dose. It counts as ADME, organism-based. Further details: dose 50 mg/kg, route oral. The conditions noted are these: mouse. An outline of the steps: as §2
Data set [12] is described as follows: Half life in BALB/C mice at the dose of 50 mg/kg by p.o. administration. The conditions noted are these: mouse, in vivo, po.
Data set [13] can be described thus: Bioavailability in mouse (BALB/C) (dose 20 mg/kg i.p.). Conditions: in vivo, ip.
For data set [14], the system named is Mus musculus. Described as §1. It counts as ADME, organism-based. Further details: dose 20 mg/kg, route intravenous. Conditions: in vivo. In outline:
as §2

Data set [15] deals with Mus musculus. The description is as §3. It counts as ADME, organism-based. Further details: dose 20 mg/kg, route intravenous. Conditions: in vivo, iv. An outline of the steps: as §2
Data set [16] relates to Mus musculus. The description is as §4. The format is ADME, organism-based. Further details: dose 20 mg/kg, route intravenous. Conditions: in vivo, iv. In outline: as §2
A short description of data set [17]: Half life in BALB/C mice at the dose of 50 mg/kg by i.p. administration. Conditions: mouse, in vivo, ip. It counts as ADME, organism-based. The arrangement: dose 50 mg/kg, route intraperitoneal. An outline of the steps: as §2
A short description of data set [18]: Half life in BALB/C mice at the dose of 50 mg/kg by p.o. administration. It counts as ADME, organism-based. Further details: dose 50 mg/kg, route oral. Conditions: mouse, in vivo, po. In outline:
as §2

ATP-dependent translocase ABCB1, sequence (P06795 whole entry): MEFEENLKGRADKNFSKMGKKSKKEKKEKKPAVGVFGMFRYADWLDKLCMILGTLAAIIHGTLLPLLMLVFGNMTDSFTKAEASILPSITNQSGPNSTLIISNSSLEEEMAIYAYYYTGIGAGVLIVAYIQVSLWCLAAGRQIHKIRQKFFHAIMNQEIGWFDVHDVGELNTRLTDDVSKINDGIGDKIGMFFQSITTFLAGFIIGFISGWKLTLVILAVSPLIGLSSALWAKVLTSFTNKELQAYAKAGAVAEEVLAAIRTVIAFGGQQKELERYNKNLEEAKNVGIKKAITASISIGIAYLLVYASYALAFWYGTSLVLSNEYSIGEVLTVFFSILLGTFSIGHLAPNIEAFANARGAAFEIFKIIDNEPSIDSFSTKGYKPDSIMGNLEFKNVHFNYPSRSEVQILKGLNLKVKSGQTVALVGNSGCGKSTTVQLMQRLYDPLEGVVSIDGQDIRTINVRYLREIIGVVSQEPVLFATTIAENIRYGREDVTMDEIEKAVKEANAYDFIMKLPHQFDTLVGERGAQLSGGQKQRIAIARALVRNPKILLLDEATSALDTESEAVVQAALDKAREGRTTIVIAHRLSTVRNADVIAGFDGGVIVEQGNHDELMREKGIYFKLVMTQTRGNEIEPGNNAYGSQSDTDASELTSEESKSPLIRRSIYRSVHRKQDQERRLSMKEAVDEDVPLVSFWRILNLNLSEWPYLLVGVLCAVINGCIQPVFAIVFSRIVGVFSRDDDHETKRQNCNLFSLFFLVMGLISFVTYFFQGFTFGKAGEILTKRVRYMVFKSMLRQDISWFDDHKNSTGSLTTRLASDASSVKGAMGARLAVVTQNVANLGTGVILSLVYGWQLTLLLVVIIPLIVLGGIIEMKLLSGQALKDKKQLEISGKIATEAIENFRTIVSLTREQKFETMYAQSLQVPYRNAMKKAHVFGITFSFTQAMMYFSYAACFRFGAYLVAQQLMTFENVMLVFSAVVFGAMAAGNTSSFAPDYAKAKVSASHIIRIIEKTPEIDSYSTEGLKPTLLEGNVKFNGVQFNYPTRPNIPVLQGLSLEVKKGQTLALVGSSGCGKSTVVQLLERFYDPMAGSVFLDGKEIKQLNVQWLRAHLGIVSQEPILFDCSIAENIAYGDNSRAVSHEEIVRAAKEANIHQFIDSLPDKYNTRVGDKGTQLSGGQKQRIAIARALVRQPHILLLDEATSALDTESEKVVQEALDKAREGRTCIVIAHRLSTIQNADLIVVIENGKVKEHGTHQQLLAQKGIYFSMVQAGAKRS
Cytochrome P450 3A4, sequence (P08684 whole entry): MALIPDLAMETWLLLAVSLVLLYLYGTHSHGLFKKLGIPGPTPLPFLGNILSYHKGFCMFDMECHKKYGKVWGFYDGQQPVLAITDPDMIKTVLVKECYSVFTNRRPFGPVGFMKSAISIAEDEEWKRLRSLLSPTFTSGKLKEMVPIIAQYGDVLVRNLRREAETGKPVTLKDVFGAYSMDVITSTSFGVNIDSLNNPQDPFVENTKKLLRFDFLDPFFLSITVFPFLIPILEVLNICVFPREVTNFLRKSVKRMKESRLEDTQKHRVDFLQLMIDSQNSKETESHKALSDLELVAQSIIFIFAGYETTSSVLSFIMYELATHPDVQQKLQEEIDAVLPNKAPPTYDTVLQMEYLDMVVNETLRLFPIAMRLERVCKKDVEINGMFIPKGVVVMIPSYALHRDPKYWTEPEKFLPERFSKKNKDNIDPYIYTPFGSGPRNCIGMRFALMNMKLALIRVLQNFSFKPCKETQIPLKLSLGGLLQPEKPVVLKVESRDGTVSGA
Multidrug resistance-associated protein 1, sequence (P33527 whole entry): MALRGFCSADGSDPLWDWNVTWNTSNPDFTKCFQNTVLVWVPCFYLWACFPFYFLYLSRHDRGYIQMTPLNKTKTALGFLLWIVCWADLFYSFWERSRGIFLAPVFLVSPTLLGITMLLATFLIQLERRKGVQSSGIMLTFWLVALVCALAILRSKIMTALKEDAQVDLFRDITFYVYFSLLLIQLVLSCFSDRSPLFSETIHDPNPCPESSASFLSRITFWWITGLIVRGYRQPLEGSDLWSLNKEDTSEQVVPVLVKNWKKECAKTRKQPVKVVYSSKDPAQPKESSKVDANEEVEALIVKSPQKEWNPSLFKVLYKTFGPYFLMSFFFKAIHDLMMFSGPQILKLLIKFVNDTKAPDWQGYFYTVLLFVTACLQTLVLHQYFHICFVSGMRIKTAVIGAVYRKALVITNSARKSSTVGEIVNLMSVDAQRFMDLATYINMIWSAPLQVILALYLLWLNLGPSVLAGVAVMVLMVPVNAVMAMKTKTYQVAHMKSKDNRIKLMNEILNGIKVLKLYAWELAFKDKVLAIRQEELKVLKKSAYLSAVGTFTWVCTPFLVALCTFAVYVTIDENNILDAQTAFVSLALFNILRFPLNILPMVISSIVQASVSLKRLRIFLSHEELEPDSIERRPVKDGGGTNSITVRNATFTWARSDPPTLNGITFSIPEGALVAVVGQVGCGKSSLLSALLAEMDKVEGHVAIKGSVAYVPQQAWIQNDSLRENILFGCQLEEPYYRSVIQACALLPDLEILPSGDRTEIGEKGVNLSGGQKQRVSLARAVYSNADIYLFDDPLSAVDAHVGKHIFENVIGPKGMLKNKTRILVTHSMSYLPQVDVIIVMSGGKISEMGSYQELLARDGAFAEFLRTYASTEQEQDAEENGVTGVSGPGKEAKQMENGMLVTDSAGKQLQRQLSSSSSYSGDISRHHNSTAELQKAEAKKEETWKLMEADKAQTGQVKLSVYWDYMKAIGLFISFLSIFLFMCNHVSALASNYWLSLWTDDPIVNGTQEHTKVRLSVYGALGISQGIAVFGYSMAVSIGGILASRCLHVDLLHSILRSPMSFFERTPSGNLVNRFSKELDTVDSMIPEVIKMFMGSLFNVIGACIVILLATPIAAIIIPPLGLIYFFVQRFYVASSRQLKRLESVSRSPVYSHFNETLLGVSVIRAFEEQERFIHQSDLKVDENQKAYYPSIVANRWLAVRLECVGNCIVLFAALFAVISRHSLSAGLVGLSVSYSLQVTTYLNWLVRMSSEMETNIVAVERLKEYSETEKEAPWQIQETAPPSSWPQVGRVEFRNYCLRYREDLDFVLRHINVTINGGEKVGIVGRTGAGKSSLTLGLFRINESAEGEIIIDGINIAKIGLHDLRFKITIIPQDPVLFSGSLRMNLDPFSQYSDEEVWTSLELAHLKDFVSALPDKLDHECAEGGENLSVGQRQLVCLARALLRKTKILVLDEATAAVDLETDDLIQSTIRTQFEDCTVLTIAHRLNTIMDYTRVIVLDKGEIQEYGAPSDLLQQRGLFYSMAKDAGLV

For the compound `COc1cccc(CCN2CCN(c3ncnc4c(C#N)c5n(c34)CCCC5)CC2)c1`, the pIC50 in data set [1] is 4.79; in data set [2] it was 5.64.
On to `O=C(NCc1ccccn1)c1c2n(c3c(N4CCN(CCc5ccc(F)c(F)c5)CC4)ncnc13)CCCC2`, for which the Cmax in data set [3] worked out at 11.4 µM. Besides, the AUC in data set [4] is 7380 ng·h/mL. This compound gave a half-life in data set [5] (BALB/C) of 2.5 h. Moreover, the figures for the pIC50 (in [1]; against Cytochrome P450 3A4; in data set [2]) were 5.47, 4.52 and 7.21, respectively.
`COc1ccc(CCN2CCN(c3ncnc4c(C#N)c5n(c34)CCCC5)CC2)cc1`: the pIC50 in data set [2] is < 4.30.
On to `NC(=O)c1c2n(c3c(N4CCN(CCc5ccc(F)c(F)c5)CC4)ncnc13)CCCC2`, for which the AUC in data set [6] turned out to be 13100 ng·h/mL; in [8] it was 44900 ng·h/mL; in data set [4], 25000 ng·h/mL. The bioavailability is 71.6% in data set [7] and 52% in data set [13]. Further, the Cmax in data set [3] was found to be 28 µM; in data set [10], 4.43 µM; in data set [11], 8.37 µM. For the same compound, the half-life in data set [9] is 6.35 h; in data set [5] it was 1.47 h; in data set [12] it was 6.86 h. Further, the pIC50 is < 4.30 in data set [1], 4.34 against Cytochrome P450 3A4 and 6.86 in [2].
Turning to `N#Cc1c2n(c3c(N4CCN(CCc5ccc(F)c(F)c5)CC4)nc(-c4ccncc4)nc13)CCCC2`, the pIC50 in [1] was 5.88; in [2], 6.98.
For `N#Cc1c2n(c3c(N4CCN(CCCc5ccccc5)CC4)ncnc13)CCCC2` the same measures were 4.89 and 5.13.
The like results for `N#Cc1c2n(c3c(N4CCN(CCc5ccc(F)c(F)c5)CC4)ncnc13)CCCC2` were, in that order, 4.98 and 6.64.
In the case of `Cc1nc(-c2c3n(c4c(N5CCN(CCc6ccccc6)CC5)ncnc24)CCCC3)sc1C`, the pIC50 was 5.22 in data set [1] and 6.27 in [2].
For `N#Cc1c2n(c3c(N4CCN(CCc5ccccc5[N+](=O)[O-])CC4)ncnc13)CCCC2` the same measures were < 4.30 and 5.85.
Consider `COc1cccc(CNC(=O)c2c3n(c4c(N5CCN(CCc6ccc(F)c(F)c6)CC5)ncnc24)CCCC3)c1OC`, for which, in the data set with Mus musculus [14], the Cmax amounted to 4 µM. The compound further yielded an exposure (AUC) in the data set with Mus musculus [15] of 12000 ng·h/mL. The same compound showed a T1/2 with Mus musculus [16] of 0.8 h. The pIC50 in data set [1] was 5.43; at Cytochrome P450 3A4, 5.61; in [2] it was 7.37.
In the case of `N#Cc1c2n(c3c(N4CCN(CCc5ccc([N+](=O)[O-])cc5)CC4)ncnc13)CCCC2`, the pIC50 is 4.89 in data set [1] and 6.28 in [2].
The like results for `N#Cc1c2n(c3c(N4CCN(CCc5cccc([N+](=O)[O-])c5)CC4)ncnc13)CCCC2` were, in that order, 5.01 and 6.39.
Regarding `CCC(=O)c1c2n(c3c(N4CCN(CCc5ccccc5)CC4)ncnc13)CCCC2`, the pIC50 in data set [1] was < 4.30; in [2], 5.55.
For `N#Cc1c2n(c3c(N4CCN(CCc5ccccc5)CC4)nc(-c4ccccc4)nc13)CCCC2` the same measures were 5.30 and 6.15.
For `N#Cc1c2n(c3c(N4CCN(CCc5ccccc5Cl)CC4)ncnc13)CCCC2` the same measures were 4.97 and 6.02.
The like results for `N#Cc1c2n(c3c(NS(=O)(=O)Cc4ccccc4)ncnc13)CCCC2` were, in that order, 5.27 and 4.68.
Turning to `CN(CCc1ccccc1)c1ncnc2c(C#N)c3n(c12)CCCC3`, the pIC50 in data set [1] was 4.48; in [2] it was 5.05.
With `Cc1ccccc1-c1nc(N2CCN(CCc3ccc(F)c(F)c3)CC2)c2c(n1)c(C#N)c1n2CCCC1`, the results for the pIC50 in data set [1] and in [2] were 4.74 and 6.21, respectively.
For `N#Cc1c2n(c3c(N4CCN(CCc5ccccc5)CC4)nc(I)nc13)CCCC2` the same measures were 4.88 and 6.05.
As for `N#Cc1c2n(c3c(N4CCN(CC(=O)c5ccccc5)CC4)ncnc13)CCCC2`, the pIC50 in data set [1] is 4.64; in data set [2] it was 5.73.
The like results for `N#Cc1c2n(c3c(NCCN4CCc5ccccc5C4)ncnc13)CCCC2` were, in that order, < 4.30 and 5.20.
The like results for `N#Cc1c2n(c3c(N4CCN(CCc5c[nH]c6ccccc56)CC4)ncnc13)CCCC2` were, in that order, 5.24 and 6.22.
The like results for `N#Cc1c2n(c3c(N4CCN(CCc5cccc(Cl)c5)CC4)ncnc13)CCCC2` were, in that order, 4.75 and 6.04.
Regarding `N#Cc1c2n(c3c(N4CCN(CCc5ccccc5)CC4)ncnc13)CCCC2`, the pIC50 in data set [1] is 5.02; in data set [2] it was 6.16.
As for `O=C(Nc1cccnc1)c1c2n(c3c(N4CCN(CCc5ccc(F)c(F)c5)CC4)ncnc13)CCCC2`, the bioavailability in [7] came out at 55.5%; in data set [13], 45.6%. Also, the results for the AUC in data set [8] and in [4] were 56400 ng·h/mL and 40600 ng·h/mL, respectively. Besides, the peak concentration (Cmax) in data set [3] was 24.5 µM; in data set [11], 14.3 µM. Moreover, the half-life was 4.48 h in [17], 6.72 h in data set [5] and 3.75 h in data set [18]. Further, the pIC50 in data set [1] is 5.31.
Consider `COC(=O)c1c2n(c3c(N4CCN(CCc5ccccc5)CC4)ncnc13)CCCC2`, for which the pIC50 in data set [1] was 4.78; in [2] it was 6.04.
As to `N#Cc1c2n(c3c(SCc4ccc(Cl)cc4)ncnc13)CCCCC2`, the negative-log IC50 (pIC50) in data set [2] was 5.41.
Regarding `O=C(c1ccccc1)c1c2n(c3c(N4CCN(CCc5ccccc5)CC4)ncnc13)CCCC2`, the pIC50 was 4.97 in [1] and 5.86 in [2].
For `c1ccc(CCN2CCN(c3ncnc4c(-c5ncccn5)c5n(c34)CCCC5)CC2)cc1` the same measures were < 4.30 and 6.17.
With `N#Cc1c2n(c3c(N4CCN(CCc5ccc(Cl)cc5)CC4)ncnc13)CCCC2`, the pIC50 in [1] is 5.04; in [2], 6.40.
For `N#Cc1c2n(c3c(NCCc4ccccc4)ncnc13)CCCC2` the same measures were 4.80 and 5.20.
With `N#Cc1c2n(c3c(N4CCN(CCc5ccc(F)c(F)c5)CC4)nc(-c4cccnc4)nc13)CCCC2`, the negative logarithm of the IC50 (pIC50) in data set [2] was 6.66.
Regarding `CC(=O)Nc1ccc(-c2nc(N3CCN(CCc4ccccc4)CC3)c3c(n2)c(C#N)c2n3CCCC2)cc1`, the pIC50 in data set [1] is 4.63; in data set [2], 6.24.
For `Cc1nc(-c2c3n(c4c(N5CCN(CCc6ccccc6)CC5)ncnc24)CCCC3)no1` the same measures were 5.43 and 6.19.
`N#Cc1c2n(c3c(N4CCN(S(=O)(=O)Cc5ccccc5)CC4)ncnc13)CCCC2`: the negative logarithm of the IC50 (pIC50) in [1] is 4.85; in [2], 5.18.
As for `CCNC(=O)c1c2n(c3c(N4CCN(CCc5ccc(F)c(F)c5)CC4)ncnc13)CCCC2`, the AUC was found to be 14600 ng·h/mL in data set [6], 21100 ng·h/mL in data set [8] and 16900 ng·h/mL in data set [4]. In addition, the bioavailability in data set [7] was found to be 50%; in data set [13] it was 85%. The Cmax in data set [3] stood at 18.3 µM; in data set [10] it was 7.34 µM; in [11], 5.73 µM. Also, the half-life in data set [9] is 1.84 h; in [5], 2.3 h; in [18], 7.9 h. In data set [1], this compound gave a pIC50 of 5.32.

As a reminder, the pIC50 is −log10 of the IC50, conventionally taken in molar units. A high value points to a low IC50. As usually defined, the Cmax is the maximum level reached in the sampled fluid or tissue. In general, AUC refers to concentration integrated over time. A high value points to high exposure. As usually defined, the half-life is the time needed for the level to fall by half in the phase considered. The low end stands for fast loss, the high end for slow loss. By bioavailability is commonly meant the share of a dose that reaches the circulation, judged against a reference dose that is usually intravenous. High values mean much systemic uptake, low ones little systemic uptake.
